NPY-Y1 PAM-ag: NPY-Y1 receptor potentiators or agonists, primary screen, cell-based | Neuropeptide Y receptor type 1 (Homo sapiens), P25929 | NPY-Y1 expressing cells, potentiator/agonist activation | activation, % at 3.6 µM | 220,000 tested, 0.37% active | AID 1304, 2008; in the data active means activation above about 33%, passing the limit was not always enough;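 further: cells stimulated with NPY at EC10 then isoproterenol at EC100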
Target sequence (P25929 whole entry, looked up): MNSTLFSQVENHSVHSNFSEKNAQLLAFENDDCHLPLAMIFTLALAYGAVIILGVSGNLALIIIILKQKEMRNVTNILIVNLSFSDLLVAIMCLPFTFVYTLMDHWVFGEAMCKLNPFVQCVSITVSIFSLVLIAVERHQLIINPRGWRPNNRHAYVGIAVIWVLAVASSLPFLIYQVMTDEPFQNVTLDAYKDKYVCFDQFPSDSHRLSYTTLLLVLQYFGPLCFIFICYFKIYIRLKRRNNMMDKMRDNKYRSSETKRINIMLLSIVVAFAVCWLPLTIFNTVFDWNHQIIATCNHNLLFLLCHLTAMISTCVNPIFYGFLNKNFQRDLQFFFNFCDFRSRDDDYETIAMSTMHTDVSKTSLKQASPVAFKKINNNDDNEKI
NPY-Y2 antag: NPY-Y2 receptor antagonists, primary screen, cell-based | Neuropeptide Y receptor type 2 (Homo sapiens), P49146 | NPY-Y2 expressing cells, antagonist mode | inhibition, % at 2.7 µM | 140,000 tested, 0.99% active | AID 793, 2007; in the data active means inhibition above about 17%
Target sequence (P49146 whole entry, looked up): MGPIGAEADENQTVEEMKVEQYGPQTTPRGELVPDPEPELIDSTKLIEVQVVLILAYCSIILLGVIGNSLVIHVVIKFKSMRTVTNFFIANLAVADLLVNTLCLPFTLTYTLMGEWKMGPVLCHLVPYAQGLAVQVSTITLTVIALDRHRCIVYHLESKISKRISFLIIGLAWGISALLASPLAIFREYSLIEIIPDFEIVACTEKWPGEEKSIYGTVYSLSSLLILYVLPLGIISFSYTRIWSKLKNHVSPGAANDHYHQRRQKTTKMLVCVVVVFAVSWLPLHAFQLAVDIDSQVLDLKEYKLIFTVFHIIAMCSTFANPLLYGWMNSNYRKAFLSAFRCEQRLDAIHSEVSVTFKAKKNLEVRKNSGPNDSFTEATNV
NPY-Y1 antag: NPY-Y1 receptor antagonists, primary screen, cell-based | Neuropeptide Y receptor type 1 (Homo sapiens), P25929 | HEK293-CNG Y1 cells, membrane potential fluorescence; NPY at EC95, then isoproterenol | inhibition, % at 3.6 µM | 200,000 tested, 1% active | AID 1040, 2008;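 active means inhibition above the campaign mean inhibition of all tested compounds plus 3 SD, cut at about 20% in these data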
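Assay system: HEK293 Y1/CNG channel cell line; Doses: single compound dose of 3.6 µM, 0.4% DMSO; Timing: dye 3 h, compound 60 min room temperature, stimulation 45 min; Technique: Membrane-potential fluorescent dye readout; Measure: % inhibition of NPY effect.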
INS promoter inh: inhibitors of insulin promoter-driven GFP, primary screen, imaging, TRM-6 cells, eGFP reporter, cell count; inhibition, % at 2 µM; reporter expression induced with tamoxifen; AID 1273, 2008; 130,000 tested, 0.9% active;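 active means inhibition above the mean plus 3 SD, with well images judged a real hit on visual review, cut at about 60% in these data, passing the limit was not always enough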
RAM network inh: inhibitors of the yeast RAM network, primary screen, dse1pr::URA3 reporter, 5-FOA selection | S. cerevisiae dse1pr::URA3 reporter, 5-FOA growth OD615, 2 d; analog-sensitive cbk1-as2 kinase mutant strain | inhibition, % at 50 µM | 190,000 tested, 1.8% active;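 active means inhibition above a set limit, 3 SD over mean compound inhibition, cut at about 8.4% in these data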;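 further: inhibition rescues growth on 5-FOA so higher OD means more RAM inhibition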
NPY-Y2 PAM-ag: NPY-Y2 potentiators or agonists, primary screen, cell-based; cells expressing NPY-Y2, potentiator/agonist read-out; 220,000 tested, 0.45% active; activation, % at 3.6 µM; AID 1359, 2008; in the data active means activation above about 27%;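 further: cells stimulated with NPY near EC25 plus isoproterenol at EC100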
NPY-Y2 pot conf: NPY-Y2 potentiators or agonists, confirmation, cell-based. shares compounds with NPY-Y2 PAM-ag. cell-based NPY-Y2 potentiator/agonist assay. activation, % at 3.6 µM. 450 tested, 20% active. AID 1539, 2009; in the data active means activation above about 33%
NPY-Y1 counter: NPY-Y1 potentiators or agonists, counter-screen for NPY-Y2 potentiator project, cell-based, fluorescence; Y1 HEK293-CNG cells, membrane potential fluorescence; shares compounds with NPY-Y2 PAM-ag; 450 tested, 20% active; activation, % at 3.6 µM; in the data active means activation above about 45%;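 further: cells stimulated with submaximal NPY then isoproterenol with phosphodiesterase inhibitor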
NPY-Y1 ag 2: NPY-Y1 direct agonists, selectivity assay for NPY-Y2 potentiator project, cell-based, fluorescence | shares compounds with NPY-Y2 PAM-ag | HEK293 Y1-CNGC, membrane potential fluorescence, agonism | activation, % at 3.6 µM | 450 tested, 37% active | AID 1702, 2009;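 active means activation above the mean of DMSO-only control wells plus 3 SD, cut at about 18% in these data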;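 further: cells stimulated with 1 µM isoproterenol plus the PDE inhibitor Ro 20-1724; Y1 agonists lower the membrane potential dye signal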
CNGC inhibitor: CNGC cAMP sensor activity inhibitors, counter-screen for NPY-Y2 potentiator project, cell-based, HEK293-CNG parental, membrane potential fluorescence. shares compounds with NPY-Y2 PAM-ag. isoproterenol cAMP. inhibition, % at 3.6 µM. 450 tested, 32% active. AID 1703, 2009;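 active means inhibition above the control-well mean plus 3 SD of those wells, cut at about 22% in these data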
NPY-Y2 ag 2: NPY-Y2 direct agonists, counter-screen for NPY-Y2 potentiator project, cell-based, fluorescence | shares compounds with NPY-Y2 PAM-ag | HEK293 Y2/CNGC cells, membrane potential fluorescence, agonist mode | activation, % at 3.6 µM | 450 tested, 56% active | AID 1710, 2009;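 active means activation above the mean of solvent-only control wells plus 3 SD, cut at about 10% in these data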;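 further: cells stimulated by isoproterenol with no NPY added so direct agonism is tested; agonism lowers probe fluorescence through less cAMP and CNG channel opening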
Large screens that a line does not name were inactive (follow-up assays come after a bar, where shown). In the library only some 3.8% were active in any assay of this set; here they are far more common.

COc1ccc(/C=C(/NC(=O)c2ccccc2)c2nc3ccccc3[nH]2)cc1OC	none
CCC(C)(CC(=O)O)CC(=O)Nc1cc(C(F)(F)F)cc(C(F)(F)F)c1 (stereo not given)	none (no result: NPY-Y2 antag, NPY-Y1 antag, INS promoter inh, RAM network inh)
CC(C)c1ccc(C(=O)NNC(=O)C2CC=CCC2C(=O)O)cc1 (stereo not given)	none
Cn1cnc2c(N/N=C/c3cccs3)ncnc21	NPY-Y2 PAM-ag 64 (no result: NPY-Y2 antag, NPY-Y1 antag, INS promoter inh, RAM network inh) | NPY-Y2 pot conf inactive | NPY-Y1 counter inactive | NPY-Y1 ag 2 inactive | CNGC inhibitor inactive | NPY-Y2 ag 2 inactive
CC(C)CC(NC(=O)c1ccc(Cl)cc1)C(=O)OCc1cc([N+](=O)[O-])cc2c1OCOC2 (stereo not given)	NPY-Y2 PAM-ag 28 (no result: INS promoter inh) | NPY-Y2 pot conf inactive | NPY-Y1 counter inactive | NPY-Y1 ag 2 inactive | CNGC inhibitor inactive | NPY-Y2 ag 2 18
Cc1cccc(NC(=S)N(CCN(C)C)Cc2cc3cccc(C)c3[nH]c2=O)c1	none
CC1CCCCC1n1c(=S)[nH]c2ccccc2c1=O (stereo not given)	none (no result: INS promoter inh)
COc1ccc(S(=O)(=O)Nc2ccc(S(=O)(=O)Nc3ccc(F)cc3)cc2)cc1C	RAM network inh 9.6, NPY-Y2 PAM-ag 34 | NPY-Y2 pot conf inactive | NPY-Y1 counter inactive | NPY-Y1 ag 2 27 | CNGC inhibitor 23 | NPY-Y2 ag 2 21
Cc1ccc(C(=O)N2CC3(C)CN(C(=O)c4ccc(C)cc4)CC(C)(C2)C3=O)cc1	NPY-Y2 PAM-ag 30 | NPY-Y2 pot conf inactive | NPY-Y1 counter inactive | NPY-Y1 ag 2 inactive | CNGC inhibitor inactive | NPY-Y2 ag 2 inactive
Cc1ccc(/C=C/C(=O)O)cc1S(=O)(=O)NCCCO	none
CC1(C)C(=O)OC(c2c3ccccc3cc3ccccc23)C(C)(C)C1=O (stereo not given)	none (no result: NPY-Y2 antag, NPY-Y1 antag, INS promoter inh, RAM network inh)
Cc1cc(C)c2sc(N(CCCN(C)C)C(=O)c3ccc(Br)s3)nc2c1	NPY-Y2 PAM-ag 37 (no result: NPY-Y2 antag) | NPY-Y2 pot conf 74 | NPY-Y1 counter 88 | NPY-Y1 ag 2 67 | CNGC inhibitor 75 | NPY-Y2 ag 2 81
CCn1c(=NC(=O)CSC(C)=O)sc2cc(OC)ccc21	NPY-Y2 PAM-ag 34 (no result: INS promoter inh) | NPY-Y2 pot conf inactive | NPY-Y1 counter inactive | NPY-Y1 ag 2 43 | CNGC inhibitor 29 | NPY-Y2 ag 2 41
CCc1nc(NCC2CCCO2)c(C#N)c2c1COC(C)(C)C2 (stereo not given)	none
Cc1ccc(NS(=O)(=O)c2cc3c4c(cccc4c2)C(=O)NC3=O)cc1C	none (no result: NPY-Y2 antag, NPY-Y1 antag, INS promoter inh, RAM network inh)
COc1ccc(CCN(Cc2cccs2)S(=O)(=O)c2ccc(S(=O)(=O)N3CCCCCC3)cc2)cc1OC	none (no result: INS promoter inh)
Fc1nc(F)c(F)c(NCCCNc2c(F)c(F)nc(F)c2F)c1F	NPY-Y2 PAM-ag 28 (no result: NPY-Y2 antag) | NPY-Y2 pot conf inactive | NPY-Y1 counter inactive | NPY-Y1 ag 2 25 | CNGC inhibitor 23 | NPY-Y2 ag 2 32
Cc1ccccc1OCC(O)CN1CCC(C)CC1 (stereo not given)	NPY-Y2 PAM-ag 37 (no result: NPY-Y2 antag) | NPY-Y2 pot conf inactive | NPY-Y1 counter inactive | NPY-Y1 ag 2 19 | CNGC inhibitor inactive | NPY-Y2 ag 2 42
COc1ccc(NC(=O)C(=S)NC2CCCCC2)cc1	NPY-Y2 PAM-ag 31 (no result: NPY-Y2 antag, INS promoter inh) | NPY-Y2 pot conf inactive | NPY-Y1 counter inactive | NPY-Y1 ag 2 inactive | CNGC inhibitor inactive | NPY-Y2 ag 2 inactive
OC(COc1ccc(-c2ccccc2)cc1)CN1CCOCC1 (stereo not given)	NPY-Y2 PAM-ag 56 (no result: NPY-Y2 antag, INS promoter inh) | NPY-Y2 pot conf inactive | NPY-Y1 counter inactive | NPY-Y1 ag 2 inactive | CNGC inhibitor inactive | NPY-Y2 ag 2 inactive
Cn1c(=O)[nH]c(=O)c2c1nc(N/N=C/c1ccncc1)n2Cc1ccc(Cl)cc1	none (no result: NPY-Y2 antag, NPY-Y1 antag, INS promoter inh, RAM network inh)
CCN(CC)S(=O)(=O)c1ccc(/C=C/C(=O)OCC(=O)N(C(C)C)C(C)C)cc1	NPY-Y2 PAM-ag 47 (no result: NPY-Y2 antag, INS promoter inh) | NPY-Y2 pot conf inactive | NPY-Y1 counter inactive | NPY-Y1 ag 2 inactive | CNGC inhibitor inactive | NPY-Y2 ag 2 inactive
O=C(Nc1ccc(S(=O)(=O)Nc2nccs2)cc1)c1cc(-c2ccccc2Cl)nc2ccccc12	NPY-Y2 PAM-ag 34 (no result: INS promoter inh) | NPY-Y2 pot conf inactive | NPY-Y1 counter inactive | NPY-Y1 ag 2 inactive | CNGC inhibitor inactive | NPY-Y2 ag 2 inactive
CCc1nc(NCC(C)C)c(C#N)c2c1COC(C)(C)C2	NPY-Y2 PAM-ag 38 | NPY-Y2 pot conf inactive | NPY-Y1 counter inactive | NPY-Y1 ag 2 inactive | CNGC inhibitor inactive | NPY-Y2 ag 2 inactive
Cc1nn(CCCC(=O)Nc2c(F)cc(F)cc2Br)c(C)c1[N+](=O)[O-]	none (no result: NPY-Y2 antag)
O=C(Cn1nc(C(F)F)cc1C(F)F)NNC(=S)Nc1ccc([N+](=O)[O-])cc1	none (no result: NPY-Y2 antag, INS promoter inh)
Cc1c(CC(=O)Nc2ccc(Cl)cc2)sc2ccc(Cl)cc12	none (no result: NPY-Y2 antag, NPY-Y1 antag, INS promoter inh, RAM network inh)
Cc1ccccc1NC(=O)c1c(F)c(F)c(F)c(F)c1F	none
CC1(C)C(=O)OC(/C=C\c2ccccc2)C(C)(C)C1=O (stereo not given)	NPY-Y2 PAM-ag 33 (no result: NPY-Y2 antag) | NPY-Y2 pot conf inactive | NPY-Y1 counter inactive | NPY-Y1 ag 2 inactive | CNGC inhibitor inactive | NPY-Y2 ag 2 inactive
CC(C)NC(=O)CNc1ccc(C(F)(F)F)cc1[N+](=O)[O-]	none (no result: NPY-Y2 antag, INS promoter inh)
CCCN1C(=O)/C(=N\OCC(=O)NC23CC4CC(CC(C4)C2)C3)c2ccccc21	none
CC(=O)C(=Nc1ccc(Cl)cc1Cl)NNc1cccc(Cl)c1	NPY-Y2 PAM-ag 33 | NPY-Y2 pot conf inactive | NPY-Y1 counter inactive | NPY-Y1 ag 2 inactive | CNGC inhibitor inactive | NPY-Y2 ag 2 28
CN=Cc1nc(-c2ccccc2)oc1O	none
COc1ccc(NC(=S)NN(C)C(=S)Nc2ccc(OC)cc2)cc1	none
O=C1/C(=C\c2ccc(O)c(O)c2)C(c2ccccc2)=NN1c1ccccc1	NPY-Y2 PAM-ag 26 (no result: NPY-Y2 antag) | NPY-Y2 pot conf inactive | NPY-Y1 counter inactive | NPY-Y1 ag 2 inactive | CNGC inhibitor inactive | NPY-Y2 ag 2 inactive

Screening data (PubChem)
